Test [1] concerns Plasma. Briefly: Antiplatelet activity in human platelet rich plasma assessed as inhibition of ADP-induced platelet aggregation. Format: functional. The gist of the method:
(§1)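 PRP was prepared from whole blood of healthy volunteers. Compounds were added to PRP at 10, 20, 50 and 100, with aspirin at 5 as reference and PEG-400 as vehicle control. Aggregation was induced with ADP or arachidonic acid, and IE50 was derived from the concentration series.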

The test system of test [2] is Plasma. The experiment in a line: Antiplatelet activity in human platelet rich plasma assessed as inhibition of arachidonic acid-induced platelet aggregation. Format: functional. The gist of the method:
as §1

29 compounds from ChEMBL document CHEMBL1139765, “Synthesis, resolution, and antiplatelet activity of 3-substituted 1(3H)-isobenzofuranone” (2007) can be followed below.

With `CCC[C@H]1OC(=O)c2ccccc21`, the IE50 in the test on Plasma [1] is 112 µM; in the test on Plasma [2], 13.8 µM.
Take `CCCC[C@@H]1OC(=O)c2ccccc21` [(3S)-BUTYLPHTHALIDE]: the IE50 with Plasma [1] stood at 193 µM; in the test with Plasma [2] it was 16.1 µM.
In the case of `CCCC[C@H]1OC(=O)c2ccccc21`, the IE50 with Plasma [1] came out at 94.7 µM; with Plasma [2], 13.2 µM.
For `CC(C)CCC1OC(=O)c2ccccc21` (configuration not stated), in that order: 201 µM and 15.4 µM.
As for `CCCCCCCC1OC(=O)c2ccccc21` (configuration not stated), the IE50 came to 153 µM in the test on Plasma [1] and 16.1 µM with Plasma [2].
For `CCCCC1OC(=O)c2ccccc21` (stereo not drawn) [RAC-3-N-BUTYLPHTHALIDE], in that order: 170 µM and 14.5 µM.
Consider `CCCCC[C@H]1OC(=O)c2ccccc21`, for which the IE50 amounted to 178 µM in the test with Plasma [1] and 15.1 µM in the test on Plasma [2].
For `CCCCCCC[C@@H]1OC(=O)c2ccccc21`, in that order: 176 µM and 18.7 µM.
For the compound `CCCCC/C=C1\OC(=O)c2ccccc21`, the results for the IE50 in the test with Plasma [1] and in the test with Plasma [2] were 243 µM and 17.1 µM, respectively.
For `CCCCCC/C=C1\OC(=O)c2ccccc21` the same measures were 289 µM and 18 µM.
For `CCCC/C=C1\OC(=O)c2ccccc21`, in that order: 201 µM and 17.6 µM.
For `CC(=O)Oc1ccccc1C(=O)O` [ASPIRIN], in that order: 118 µM and 12.3 µM.
Take `CC[C@@H]1OC(=O)c2ccccc21`: the IE50 in the test on Plasma [1] was found to be 209 µM; with Plasma [2], 16.9 µM.
For `CC[C@H]1OC(=O)c2ccccc21` the same measures were 114 µM and 14.1 µM.
For `CC/C=C1\OC(=O)c2ccccc21`, in that order: 171 µM and 16.1 µM.
For `CCCCCCC1OC(=O)c2ccccc21` (configuration not stated), in that order: 220 µM and 15.8 µM.
Consider `CCCCC[C@@H]1OC(=O)c2ccccc21`, for which the values for the IE50 in the test on Plasma [1] and in the test on Plasma [2] were 203 µM and 17.9 µM, respectively.
For the compound `CCCCCCC[C@H]1OC(=O)c2ccccc21`, the IE50 in the test with Plasma [1] was 143 µM; in the test with Plasma [2], 14.7 µM.
`C/C=C1\OC(=O)c2ccccc21`: the IE50 with Plasma [2] worked out at 16 µM.
Take `CCC/C=C1\OC(=O)c2ccccc21` [Z-butylidenephthalide]: the IE50 in the test on Plasma [1] amounted to 204 µM; in the test on Plasma [2] it was 16.1 µM.
As for `CC(C)CC[C@H]1OC(=O)c2ccccc21`, the IE50 with Plasma [1] turned out to be 116 µM; in the test with Plasma [2] it was 14.3 µM.
As for `CCCCCC[C@@H]1OC(=O)c2ccccc21`, the IE50 with Plasma [1] was determined as 217 µM; in the test with Plasma [2] it was 18.5 µM.
For `CC(C)C/C=C1\OC(=O)c2ccccc21` the same measures were 204 µM and 17.9 µM.
For `CCC1OC(=O)c2ccccc21` (configuration not stated) the same measures were 164 µM and 15.2 µM.
For the compound `CC(C)CC[C@@H]1OC(=O)c2ccccc21`, the IE50 in the test on Plasma [1] was determined as 207 µM; in the test with Plasma [2] it was 17.2 µM.
For `CCCCCC1OC(=O)c2ccccc21` (configuration not stated), in that order: 180 µM and 16.4 µM.
Turning to `CCCCCC[C@H]1OC(=O)c2ccccc21`, the IE50 is 139 µM in the test on Plasma [1] and 14.4 µM with Plasma [2].
For `CCC[C@@H]1OC(=O)c2ccccc21`, in that order: 142 µM and 16.9 µM.
For `CCCC1OC(=O)c2ccccc21` (configuration not stated), in that order: 133 µM and 14.9 µM.
